Seven compounds from ChEMBL document CHEMBL1123507, “Antipicornavirus activity of substituted phenoxybenzenes and phenoxypyridines” (J Med Chem, 1986) can be followed below.

In data set [1] the test system is Enterovirus. Nature of the data set: Antiviral activity against rhinovirus RV-64. The class given is functional. A digest of the protocol: (§1)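 HeLa monolayers were seeded at (1.0-1.3) × 10^5 cells/well, grown 24 h at 36 °C in 5% CO2 to 60–75% cover, then refed with maintenance medium (1-2% heat-inactivated FCS) containing two-fold serial compound dilutions made from a 200 μg/mL stock in Me2SO/medium, with final Me2SO ≤0.1%. Cells were challenged with 10-100 TCID50 virus, and CPE was read microscopically at 48 and 72 h. MIC50 was the lowest concentration giving ≥50% CPE reduction versus virus control. Cytotoxicity was the lowest concentration causing cell death, a growth change or a morphology change in uninfected cultures.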

Data set [2] concerns Enterovirus. Nature of the data set: Antiviral activity against rhinovirus RV-32. The class given is functional. A digest of the protocol: as §1
Data set [3] deals with Enterovirus. Kind of data set: Antiviral activity against rhinovirus RV-5. It counts as functional. A digest of the protocol: as §1
The subject of data set [4] is Enterovirus. Nature of the data set: Antiviral activity against rhinovirus RV-10. It counts as functional. A digest of the protocol: as §1
The test system of data set [5] is Enterovirus. Nature of the data set: Antiviral activity against rhinovirus RV-Hanks. It counts as functional. A digest of the protocol: as §1
Data set [6] relates to Enterovirus. Kind of data set: Antiviral activity against rhinovirus RV-4. It counts as functional. A digest of the protocol:
as §1

For data set [7], the system named is Enterovirus. Kind of data set: Antiviral activity against rhinovirus RV-55. The class given is functional. A digest of the protocol: as §1
Another data set concerns Mengo virus. Nature of the data set: Antiviral activity against mengo. It counts as functional. The settings on record: Cardiovirus A. A digest of the protocol:
as §1

A further data set concerns Enterovirus C. Nature of the data set: Antiviral activity against Poliovirus type 2. It counts as functional. A digest of the protocol:
(§2)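 HeLa monolayers (1.0-1.3×10^5 cells/well, grown 24 h at 36 °C to 60-75% cover) refed with maintenance E-MEM (1-2% heat-inactivated FCS) holding two-fold serial dilutions from a 200 μg/mL DMSO stock (final DMSO ≤0.1%). Challenged with 10-100 TCID50 virus, 36 °C, 5% CO2. CPE read microscopically at 48 and 72 h. MIC50 is the lowest concentration cutting CPE ≥50% vs virus control.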

Data set [8] has as its system Enterovirus. Kind of data set: Compound was evaluated for inhibition of rhinovirus RV-Hanks at a dose of 50 ug/mL by < 50%. The class given is functional.
In data set [9] the test system is Enterovirus. Nature of the data set: Antiviral activity against rhinovirus RV-68. It counts as functional. A digest of the protocol: as §1
For data set [10], the system named is Enterovirus. Kind of data set: Antiviral activity against rhinovirus RV-14. It counts as functional. A digest of the protocol:
as §1

For data set [11], the system named is Coxsackievirus. Nature of the data set: Antiviral activity against coxsackie B4. It counts as functional. A digest of the protocol:
as §1

The test system of data set [12] is Enterovirus. Kind of data set: Antiviral activity against rhinovirus RV-1B. It counts as functional. A digest of the protocol: as §1
Data set [13] relates to Enterovirus. Kind of data set: Ratio of the MIC50 of 6-(4-Nitro-phenoxy)-nicotinonitrile compared to compound obtained in the same test for Rhinovirus (RV)-1A. The class given is functional. A digest of the protocol:
(§3)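 Relative activity was calculated as the MIC50 of the positive control 5-cyano-2-(4-nitrophenoxy)pyridine divided by the MIC50 of the test compound. Both were measured in parallel in the same HeLa CPE test (48/72 h microscopic reading) against RV-1A, RV-2 or coxsackievirus A21.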

Data set [14] concerns Enterovirus. Nature of the data set: Compound was evaluated for inhibition of rhinovirus RV-Hanks 75%. It counts as functional.
For data set [15], the system named is Coxsackievirus. Nature of the data set: Ratio of the MIC50 of 6-(4-Nitro-phenoxy)-nicotinonitrile compared to compound obtained in the same test for coxsackie A21. The class given is functional. A digest of the protocol: as §3
Data set [16] has as its system Enterovirus. Nature of the data set: Antiviral activity against rhinovirus RV-29. It counts as functional. A digest of the protocol:
as §1

Data set [17] has as its system Enterovirus. Kind of data set: Antiviral activity against rhinovirus RV-9. The class given is functional. A digest of the protocol:
as §1

The test system of data set [18] is Enterovirus. Nature of the data set: Antiviral activity against rhinovirus RV-44. It counts as functional. A digest of the protocol: as §1
For data set [19], the system named is Enterovirus. Kind of data set: Ratio of the MIC50 of 6-(4-Nitro-phenoxy)-nicotinonitrile compared to compound obtained in the same test for Rhinovirus (RV)-2. The class given is functional. A digest of the protocol: as §3
For data set [20], the system named is Enterovirus. Nature of the data set: Antiviral activity against rhinovirus RV-74. It counts as functional. A digest of the protocol: as §1
The subject of data set [21] is Enterovirus. Kind of data set: Antiviral activity against rhinovirus RV-39. It counts as functional. A digest of the protocol:
as §1

Data set [22] has as its system Enterovirus. Kind of data set: Antiviral activity against rhinovirus RV-49. The class given is functional. A digest of the protocol: as §1
In data set [23] the test system is Enterovirus. Nature of the data set: Lowest concentration to reduce viral effect by 50% or more against Rhinovirus (RV)-1A. The class given is functional. A digest of the protocol:
as §1

Data set [24] concerns Enterovirus. Nature of the data set: Antiviral activity against rhinovirus RV-21. It counts as functional. A digest of the protocol: as §2
The test system of data set [25] is Coxsackievirus. Kind of data set: Antiviral activity against rhinovirus Coxsackie B3. The class given is functional. A digest of the protocol: as §1
The test system of data set [26] is Coxsackievirus. Nature of the data set: Lowest concentration to reduce viral effect by 50% or more against coxsackie virus A21. The class given is functional. A digest of the protocol:
as §1

The test system of data set [27] is Enterovirus. Kind of data set: Antiviral activity against rhinovirus RV-33. The class given is functional. A digest of the protocol: as §1
The subject of a further data set is HeLa. Kind of data set: Cytotoxicity concentration in HeLa cells. The class given is cell-based. As to conditions: human. A digest of the protocol:
as §1

In another data set the test system is Echovirus. Kind of data set: Antiviral activity against Echo 12. It counts as functional. A digest of the protocol: as §1
Data set [28] deals with Enterovirus. Kind of data set: Lowest concentration to reduce viral effect by 50% or more against Rhinovirus (RV)-2. The class given is functional. A digest of the protocol: as §1
The test system of data set [29] is Enterovirus. Nature of the data set: Antiviral activity against rhinovirus RV-13. The class given is functional. A digest of the protocol: as §1
For data set [30], the system named is Enterovirus. Nature of the data set: Antiviral activity against rhinovirus RV-8. It counts as functional. A digest of the protocol:
as §1

Data set [31] deals with Enterovirus. Nature of the data set: Compound was evaluated for inhibition of rhinovirus RV-Hanks at a dose of 50 ug/mL by <50%. It counts as functional.

The structures appear in SMILES notation. Converted amounts (≈) assume the structure as drawn. A value given as a limit tells only on which side of the number the result lay.

In the case of `CS(=O)(=O)c1ccc(Oc2ccc(Cl)c(Cl)c2)nc1`, the MIC is 0.94 µM (≈ 0.299 µg/mL) in the data set on Enterovirus [1]; 4.1 µM (≈ 1.3 µg/mL) against Enterovirus [2]; > 39 µM with Enterovirus [3]; < 4.1 µM with Enterovirus [4]; 31 µM (≈ 9.86 µg/mL) in the data set with Enterovirus [5]; 79 µM (≈ 25.1 µg/mL) with Enterovirus [6]. Besides, the MIC against Enterovirus [7] is < 2 µM; against Mengo virus, > 16 µM; in the data set with Enterovirus C, > 39 µM; in the data set on Enterovirus [9], > 31 µM; against Enterovirus [10], > 31 µM; against Coxsackievirus [11] it was 39 µM (≈ 12.4 µg/mL). The MIC is < 0.94 µM in the data set with Enterovirus [12]; 4.1 µM (≈ 1.3 µg/mL) against Enterovirus [16]; 31 µM (≈ 9.86 µg/mL) in the data set with Enterovirus [17]; 16 µM (≈ 5.09 µg/mL) in the data set on Enterovirus [18]; 7.9 µM (≈ 2.51 µg/mL) in the data set with Enterovirus [20]; 20 µM (≈ 6.36 µg/mL) in the data set with Enterovirus [21]. Also, the MIC in the data set on Enterovirus [22] is < 2 µM; in the data set with Enterovirus [24], 31 µM (≈ 9.86 µg/mL); against Coxsackievirus [25], > 7.9 µM; against Enterovirus [27] it was 2 µM (≈ 0.636 µg/mL); in the data set with Echovirus it was < 4.1 µM; with Enterovirus [29], > 16 µM. In the data set with Enterovirus [30], the MIC was > 39 µM. Moreover, at 50 µg/mL the inhibition in the data set on Enterovirus [8] was 25%. Further, the Relative activity in the data set on Enterovirus [13] was found to be 10.4; with Coxsackievirus [15] it was 0.65; with Enterovirus [19], 10.4. The Inhibition – broadly, the change of the read-out against control, counted positive when it falls – in the data set with Enterovirus [14] came to 65%. For the same compound, the MIC50 in the data set on Enterovirus [23] was 1 µM (≈ 0.318 µg/mL); against Coxsackievirus [26] it was 20 µM (≈ 6.36 µg/mL); in the data set on Enterovirus [28], 2 µM (≈ 0.636 µg/mL). Besides, the Toxicity in the data set with HeLa stood at 157 µM.

With `N#Cc1ccc(Oc2ccc([N+](=O)[O-])cc2)nc1`, testing at 50 µg/mL with Enterovirus [31] gave an inhibition of 8%. The compound further registered an Inhibition with Enterovirus [14] of 85%.

`CS(=O)(=O)c1ccc(Oc2ccc(Cl)c(Cl)c2)cc1`: at 50 µg/mL the inhibition with Enterovirus [8] was 10%. Further, the figures for the Relative activity in the data set on Enterovirus [13], in the data set with Coxsackievirus [15] and with Enterovirus [19] were 32.8, 3.2 and 32.8, respectively. The compound also displayed an Inhibition with Enterovirus [14] of 85%. The MIC50 against Enterovirus [23] was found to be 0.79 µM (≈ 0.251 µg/mL); against Coxsackievirus [26], 4.1 µM (≈ 1.3 µg/mL); in the data set with Enterovirus [28], 0.79 µM (≈ 0.251 µg/mL). For the same compound, the Toxicity with HeLa was found to be 158 µM.

As for `O=[N+]([O-])c1ccc(Oc2ccc(Cl)c(Cl)c2)cc1`, in the data set on Enterovirus [8], the inhibition (as a rule, the relative decrease from the control value, in per cent) at 50 µg/mL was 30%. Also, the Relative activity came to 5.6 in the data set with Enterovirus [13], 5.9 with Coxsackievirus [15] and 2.4 with Enterovirus [19]. The same compound gave an Inhibition in the data set with Enterovirus [14] of 65%. Besides, the figures for the MIC50 with Enterovirus [23], against Coxsackievirus [26] and in the data set on Enterovirus [28] were 4.6 µM (≈ 1.31 µg/mL), 0.88 µM (≈ 0.25 µg/mL) and 22 µM (≈ 6.25 µg/mL), respectively. In the data set on HeLa, this compound had a Toxicity of 352 µM.

For `Cc1ccc(Oc2ccc(S(C)(=O)=O)cc2)cc1`, the Relative activity in the data set with Enterovirus [13] is 0.51; with Coxsackievirus [15], 1; with Enterovirus [19], 1. The MIC50 in the data set on Enterovirus [23] was determined as 50.8 µM (≈ 13.3 µg/mL); in the data set with Coxsackievirus [26], 25.4 µM (≈ 6.66 µg/mL); with Enterovirus [28] it was 25.4 µM (≈ 6.66 µg/mL). Besides, the Toxicity in the data set with HeLa was 203 µM.

As to `N#Cc1cc([N+](=O)[O-])ccc1Oc1ccccc1Br`, the Relative activity is listed as 12.9 in the data set on Enterovirus [13], 3.3 with Coxsackievirus [15] and 11.1 in the data set on Enterovirus [19]. The MIC50 against Enterovirus [23] stood at 1.6 µM (≈ 0.511 µg/mL); against Coxsackievirus [26], 0.41 µM (≈ 0.131 µg/mL); against Enterovirus [28] it was 0.94 µM (≈ 0.3 µg/mL). Moreover, in the data set with HeLa, the Toxicity was > 31 µM.

As for `N#Cc1cc([N+](=O)[O-])ccc1Oc1cccc(Cl)c1`, the Relative activity in the data set on Enterovirus [13] was 23.6; in the data set on Coxsackievirus [15], 11.8; with Enterovirus [19], 44.7. Also, the MIC50 against Enterovirus [23] is 1.1 µM (≈ 0.302 µg/mL); against Coxsackievirus [26] it was 1.1 µM (≈ 0.302 µg/mL); with Enterovirus [28], 0.58 µM (≈ 0.159 µg/mL). For the same compound, the Toxicity in the data set on HeLa is > 91 µM.
